ChEMBL document CHEMBL1123005, “1-Azacycloalkyl-1,4-benzodiazepin-2-ones with antianxiety-antidepressant actions” (J Med Chem, 1985)
Activity calls are given as the source filed them. The calls are words filed in the database; no cut-off is given here.

Tests used:
Mus musculus [1] = test: Effective dose against pentylenetetrazole intoxicity in mice administered orally; type: functional
[2] = biological target: GABA-A receptor; anion channel (Rattus norvegicus) (UniProt O09028+P15431+P18506+P18508+P19969+P20236+P23574+P23576+P28471+P28473+P30191+P62813+P63079+P63138+Q91ZM7+Q9ES14); test: Binding constant was determined by displacing potential to [3H]-diazepam binding in cerebral cortex homogenates of rat; type: tissue-based
How it was run: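 Wistar rat cerebral cortex homogenate incubated with compound and 2 nM [3H]diazepam at 0 °C for 60 min. Bound label trapped on glass filters and counted by scintillation. Ki = IC50/(1 + L/Kd).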

Rattus norvegicus [3] = test: Percent anticonflict effect in rats when administered through oral route at 16 mg/kg; type: functional
How it was run: (§1)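 Wistar rats in groups of 5-8, Geller-Seifter conflict procedure. Rats trained to lever-press for food on a variable-interval 60-s schedule. Oral dosing. A dose counted positive when shocks exceeded 12 or shock ratio exceeded 4 over four consecutive tone periods. ED50 with 95% limits by probit.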

Mus musculus [4] = test: Effective dose against tetrabenazine induced ptosis in mice administered orally; type: functional
How it was run: (§2)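 Male DS mice, 20-27 g, groups of five. Compound given po or sc in saline or gum arabic at 0.1 mL/10 g. Tetrabenazine 50 mg/kg sc given 1, 4 or 24 h later. Ptosis scored 1-4 at 1 h after TBZ, with ridit transformation. Dose for 50% prevention by regression.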

Mus musculus [5] = test: Effective dose against pentylenetetrazole intoxicity in mice administered subcutaneously; NE = not effective at dose 10 mg/kg; type: functional, organism-based; set-up: dose 10 mg/kg
Mus musculus [6] = test: Effective dose against tetrabenazine induced ptosis in mice administered through subcutaneous route; type: functional; conditions: sc; how it was run: as §2
Mus musculus [7] = test: Effective dose against tetrabenazine induced ptosis in mice administered subcutaneously at 50 mg/kg; type: functional; conditions: sc, route subcutaneous; how it was run: as §2
Rattus norvegicus [8] = species: Rattus norvegicus; test: Inhibitory activity against uptake of [3H]norepinephrine into rat brain synaptosomes.; type: functional
How it was run: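 P2 synaptosomes from male Wistar rat cerebral cortex incubated with [3H]norepinephrine at 37 °C for 20 min, with compound at 5-6 concentrations. Stopped by Krebs-Henseleit dilution and glass-fibre filtration, then scintillation counting. IC50 taken as the concentration giving 50% uptake inhibition.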

Mus musculus [9] = test: Effective dose against pentylenetetrazole intoxicity in mice administered through subcutaneous route; type: functional; conditions: sc
Mus musculus [10] = test: Effective dose against tetrabenazine induced ptosis in mice administered subcutaneously; type: functional; conditions: sc; how it was run: as §2
Mus musculus [11] = test: Effective dose against tetrabenazine induced ptosis in mice administered orally.; type: functional; conditions: po; how it was run: as §2
Rattus norvegicus [12] = test: Percent inhibition was evaluated by their anticonflict effect in rats when administered through oral route at 8 mg/kg; type: functional; how it was run: as §1
Mus musculus [13] = test: Effective dose against pentylenetetrazole intoxicity in mice administered subcutaneously at 20 mg/kg; type: functional; conditions: sc, route subcutaneous
Rattus norvegicus [14] = test: Effective dose was evaluated by their anticonflict effect in rats when administered through oral route; type: functional; how it was run: as §1
[15] = Acute toxicity was measured in mice after peroral administration (1306-1666); type: organism-based; conditions: mouse, in vivo, po
How it was run: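 Male DS mice, 20-26 g, given compound orally; mortality checked the day after treatment in groups of 10. LD50 by probit method, or by up-and-down method of Brownlee et al. (n = 5) where estimated.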

[16] = Mus musculus, po, read-out: ED50

CN1CCC(N2C(=O)CN=C(c3ccccc3)c3cc(F)ccc32)CC1
ED50 (Mus musculus [1]): 25.79 mg/kg | ED50 (Mus musculus [1]; [16]): 30 mg/kg | K2 [2]: 2.42 µM | inhibition in vivo at 16 mg/kg (Rattus norvegicus [3]): 20% | ED50 (Mus musculus [4]; [16]): 1.41 mg/kg

CCOC(=O)N1CCC(N2C(=O)CN=C(c3ccccc3)c3ccccc32)CC1
ED50 (Mus musculus [5]): inactive | ED50 (Mus musculus [6]): 0.65 mg/kg | K2 [2]: 2.3 µM

CN1CCC(N2C(=O)CN=C(c3ccccc3Cl)c3cc(Cl)ccc32)CC1
ED50 (Mus musculus [1]; [16]): 3.24 mg/kg | inhibition in vivo at 50 mg/kg (Mus musculus [7]): 23% | K2 [2]: 0.021 µM | IC50 (Rattus norvegicus [8]): 39.9 µM | ED50 (Mus musculus [4]; [16]): 26.1 mg/kg | ED50 (Mus musculus [9]): 1.69 mg/kg

O=C1CN=C(c2ccccc2F)c2cc(Cl)ccc2N1C1CCNC1 (centres undefined)
ED50 (Mus musculus [10]): 28.9 mg/kg | ED50 (Mus musculus [11]): 0.4 mg/kg | ED50 (Mus musculus [1]; [16]): 20.1 mg/kg | K2 [2]: 0.73 µM | inhibition in vivo at 8 mg/kg (Rattus norvegicus [12]): 60%

CN1CCC(N2C(=O)CN=C(c3ccccc3)c3cc(Cl)ccc32)CC1
inhibition in vivo at 20 mg/kg (Mus musculus [13]): 50% | ED50 (Mus musculus [10]): 0.85 mg/kg | ED50 (Mus musculus [1]; [16]): 29.9 mg/kg | ED50 (Rattus norvegicus [14]): 8.4 mg/kg | ED50 (Mus musculus [4]): 0.74 mg/kg | ED50 (Mus musculus [4]; [16]): 0.58 mg/kg

O=C1CN=C(c2ccccc2F)c2cc(Cl)ccc2N1C1CCNCC1
ED50 (Mus musculus [10]): 0.08 mg/kg | ED50 (Mus musculus [1]): 11.39 mg/kg | ED50 (Mus musculus [1]; [16]): 14.2 mg/kg | LD50 [15]: 1480 mg/kg | K2 [2]: 0.036 µM | ED50 (Rattus norvegicus [14]): 6.51 mg/kg | IC50 (Rattus norvegicus [8]): 0.118 µM | ED50 (Mus musculus [4]): 0.67 mg/kg | ED50 (Mus musculus [4]; [16]): 0.76 mg/kg
